TDP2 inh = TDP2 (human) inhibition, absorbance primary screen; recombinant TDP2, T5PNP hydrolysis, p-nitrophenol absorbance 415 nm; inhibition, % at 12.8 µM; 370,000 compounds, 0.34% hits;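 active = inhibition above the mean of all tested compounds plus 3 SD, set per campaign, cut at about 25% in these data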
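Assay system: recombinant human TDP2 / Reagent: T5PNP substrate at 5 mM, a TopII-DNA adduct mimic / Measured by: epi absorbance from released p-nitrophenol / Evaluation: % inhibition relative to enzyme-containing and enzyme-free wells / Control set: enzyme-free and DMSO wells / Replicates: each compound tested once, singlicate / Schedule: enzyme reaction with compound for 2 h at 37 °C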
NSD2 HMT inh = inhibitors of human histone methyltransferase NSD2 | O96028 | NSD2 peptide methylation, AlphaScreen, 120 min | inhibition, % at 12.5 µM | 310,000 compounds, 0.54% hits | AID 743445; in the data active = inhibition above about 50%
LEDGF integ inh = blocks HIV-1 LEDGF/p75-dependent DNA integration; TR-FRET IN-LEDGF/p75 DNA integration, Eu/Cy5; inhibition, % at 3.7 µM; 370,000 compounds, 0.64% hits; AID 743269;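 active = inhibition above the screen-wide mean plus 3 SD, cut at about 13% in these data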;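 also: signal is the Cy5 over europium emission ratio at 671 and 618 nm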
CASP6 VEID inh = caspase-6 (human) enzyme inhibition; inhibition, % at 12.5 µM; AID 686996; 350,000 compounds, 0.53% hits; purified caspase-6, Z-VEID-R110 cleavage fluorescence;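 active = mean inhibition across replicates at least about 35%, with every replicate also reaching that limit, limit read from the data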
UHRF1 binding = human UHRF1 methylated DNA binding inhibitors | Q96T88 | UHRF1 binding to methylated oligo, TR-FRET | inhibition, % at 4.4 µM | 370,000 compounds, 0.75% hits | AID 687016; in the data active = inhibition above about 21%;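 also: UHRF1 SRA domain binding a hemimethylated CpG hairpin DNA probe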
Target sequence (Q96T88 whole entry, looked up, the tested form may be a part): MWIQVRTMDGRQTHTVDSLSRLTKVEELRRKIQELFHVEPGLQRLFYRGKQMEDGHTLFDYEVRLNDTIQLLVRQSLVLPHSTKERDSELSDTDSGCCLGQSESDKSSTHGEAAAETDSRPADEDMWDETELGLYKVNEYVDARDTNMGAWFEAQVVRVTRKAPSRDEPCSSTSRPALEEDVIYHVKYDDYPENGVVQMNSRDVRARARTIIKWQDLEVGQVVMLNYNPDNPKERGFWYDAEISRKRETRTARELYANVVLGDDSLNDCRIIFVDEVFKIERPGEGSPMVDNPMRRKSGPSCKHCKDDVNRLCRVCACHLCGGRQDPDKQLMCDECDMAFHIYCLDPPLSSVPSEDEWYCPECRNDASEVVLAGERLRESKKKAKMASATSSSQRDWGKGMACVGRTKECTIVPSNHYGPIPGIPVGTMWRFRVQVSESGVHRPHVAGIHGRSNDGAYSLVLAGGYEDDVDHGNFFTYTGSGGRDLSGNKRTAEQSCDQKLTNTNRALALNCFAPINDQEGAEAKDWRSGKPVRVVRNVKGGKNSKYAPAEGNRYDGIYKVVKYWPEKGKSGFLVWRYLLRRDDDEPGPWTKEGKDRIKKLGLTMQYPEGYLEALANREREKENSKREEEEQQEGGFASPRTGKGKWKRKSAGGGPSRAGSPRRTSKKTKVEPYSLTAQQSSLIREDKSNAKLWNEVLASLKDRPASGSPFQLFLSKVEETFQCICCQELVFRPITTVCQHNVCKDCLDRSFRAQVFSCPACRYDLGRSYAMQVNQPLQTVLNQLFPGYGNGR
MBD2 DNA inh = blocks human MBD2 binding to methylated DNA; inhibition, % at 4.4 µM; 370,000 compounds, 0.31% hits; AID 686964; TR-FRET, MBD2 binding to methylated oligonucleotide; Q9UBB5; in the data active = inhibition above about 13%
A number is an active result; – = inactive; · = no result given. An excerpt weighted towards active compounds, which were near 1.8% of everything screened.

SMILES | TDP2 inh | NSD2 HMT inh | LEDGF integ inh | CASP6 VEID inh | UHRF1 binding | MBD2 DNA inh
CCOC(=O)C(=O)N/N=C/c1ccco1 | – | – | – | 36 | – | –
O=C(C[C@@H]1CC[C@@H](NS(=O)(=O)c2ccc(F)cc2)[C@H](CO)O1)NCc1ccccc1F | · | · | · | – | · | ·
COc1cc(-c2nnc(COC(=O)c3ccc([N+](=O)[O-])o3)o2)cc(OC)c1OC | – | – | – | 58 | – | –
CCN(CC)c1ccc(C(=S)N2CCN(c3ccccc3)CC2)cc1 | – | – | – | · | 21 | –
c1ccc(Cn2c(-c3ccccc3)nc3nc4ccccc4nc32)cc1 | – | – | – | · | – | –
COc1ccc(Nc2nc(=O)c3cc([N+](=O)[O-])ccc3s2)cc1 | – | – | – | – | 25 | –
O=C(NC1CCCC1)N1CC(=O)N2[C@H](CO)[C@@H](c3ccc(-c4cccnc4)cc3)[C@@H]2C1 | · | · | · | – | · | ·
Cc1noc(C)c1S(=O)(=O)Nc1ccc2c(c1)C(=O)N([C@H](C)CO)C[C@@H](C)[C@@H](CN(C)Cc1ccc(C(=O)Nc3ccccc3N)cc1)O2 | · | · | · | – | · | ·
CC(C)C(=O)NC(=S)Nc1sc2c(c1C(N)=O)CCCC2 | – | – | – | – | 50.5 | –
COc1cc(/C=C/C(=O)OCC(=O)NC(=O)NC(C)C)ccc1OCC#N | – | – | – | · | – | –
C[C@@H]1CN([C@H](C)CO)C(=O)c2cc(NS(=O)(=O)c3cccs3)ccc2O[C@H]1CN(C)Cc1ccc2c(c1)OCO2 | · | · | · | – | · | ·
O=C(N/N=C/c1coc2ccccc2c1=O)c1cc(Br)ccc1O | – | – | – | 43 | – | –
COc1ccc(NC(=O)N2CC3(C2)CN(C(=O)CN2CCOCC2)[C@H](CO)c2[nH]c4cc(OC)ccc4c23)cc1 | · | · | · | – | · | ·
CCCCCCN=C1CC(C)(C)CC(=O)/C1=C(/O)CCC | – | – | – | – | 23 | –
COc1cccc(-c2nn(-c3ccccc3)cc2C(=O)NCC(=O)O)c1 | – | – | – | · | 22 | –
C[C@@H]1CCCCO[C@@H](CN(C)Cc2ccc(C(F)(F)F)cc2)[C@@H](C)CN([C@@H](C)CO)C(=O)c2cc(NS(=O)(=O)c3cn(C)cn3)ccc2O1 | · | · | · | – | · | ·
COc1cc2c(cc1OC)C(C(=O)N(C)Cc1ccccc1)C(c1cccnc1)N(C)C2=O (stereo not drawn) | – | – | – | – | 38 | –
CCCCNc1nc(NCc2ccccc2)nc2ccccc12 | – | · | – | 44.4 | – | –
O=C(c1ccco1)[C@@H]1[C@@H]2C(=O)N(c3ccccc3)C(=O)[C@@H]2C2c3ccccc3C=CN21 (stereo partly drawn) | 43 | · | – | · | – | –
Nc1c(C(=O)Nc2ccc(F)cc2)sc2nc(-c3ccco3)ccc12 | – | – | – | · | – | –
O=C(CSc1n[nH]c(=O)n1-c1ccc2c(c1)OCCO2)Nc1ccccc1 | – | – | – | – | 27 | –
C[C@H]1CCCCO[C@@H](CN(C)Cc2ccc(C(=O)O)cc2)[C@@H](C)CN([C@@H](C)CO)C(=O)c2cc(NC(=O)Nc3ccccc3)ccc2O1 | · | · | · | – | · | ·
CN1CC(=O)N2Cc3[nH]c4ccccc4c3C[C@H]2C1=O | – | – | – | 45 | – | –
O=CNCC(=O)NC1CCCCCC1 | – | · | – | – | 23.8 | –
CCC(=O)N1[C@H](CNC(C)=O)[C@H](c2ccc(-c3cccc(F)c3)cc2)[C@@H]1CO | · | · | · | – | · | ·
SMILES | TDP2 inh | NSD2 HMT inh | LEDGF integ inh | CASP6 VEID inh | UHRF1 binding | MBD2 DNA inh
CN1C(C(=O)NCc2cccc(C(F)(F)F)c2)CC2Cn3c(nc4cc5ccccc5cc43)C21 (stereo not drawn) | – | · | – | – | – | –
CC(C)NC(=O)N1[C@H](CO)[C@@H](c2ccccc2)C12CN(C(=O)Cc1cccnc1)C2 | · | · | · | 42 | · | ·
CNC[C@H]1Oc2c(cccc2N(C)C)C(=O)N([C@H](C)CO)C[C@H]1C | · | · | · | – | · | ·
Cc1cc(Cl)cc(Cl)c1OCCCCN(C)C | – | – | – | – | 22 | –
CN(C(=S)Nc1ccc(Oc2ccccc2)cc1)c1ccc(O)cc1 | – | – | – | · | – | –
CCOc1ccc(S(=O)(=O)NCCC(=O)NCCc2ccc(OCC)c(OCC)c2)cc1 | – | – | – | – | – | –
CC(C)CCn1c(=O)c2ccccc2n2c(CCC(=O)NCC3CCCO3)nnc12 (stereo not drawn) | – | – | – | 38 | – | –
CC(C)NC(=O)Nc1ccc2c(c1)C(=O)N([C@@H](C)CO)C[C@H](C)[C@@H](CN(C)C(=O)Nc1cccc3ccccc13)O2 | · | · | · | – | · | ·
COc1ccccc1COCC(O)CN(Cc1ccco1)Cc1ccccc1O (stereo not drawn) | – | – | – | · | 25.3 | –
COc1ccc(S(=O)(=O)N2CCOCC2)cc1NC(=O)CN(C)Cc1c(F)cccc1Cl | – | – | – | – | 23.9 | –
O=c1cc(-c2ccccc2)[nH]n1-c1nc2ccccc2[nH]1 | – | – | – | · | – | –
CC(=O)[C@@H]1[C@@H]2C(=O)N(Cc3ccccc3)C(=O)[C@@H]2C2c3ccccc3C=CN21 (stereo partly drawn) | – | · | – | 61 | – | –
Clc1cccc(-c2nc3nc4ccccc4nc3n2Cc2ccccc2)c1 | – | – | – | – | 28.6 | –
O=C(Cc1ccccn1)NCC[C@@H]1CC[C@H](NC(=O)c2ccccc2F)[C@@H](CO)O1 | · | · | · | – | · | ·
NC(=O)C1CCN(C(=O)COc2ccc(S(=O)(=O)NC3CCCC3)cc2)CC1 | – | – | – | – | – | –
COC(=O)C1=NNC2C(=O)N(c3ccc(C)cc3)C(=O)C12 (stereo not drawn) | – | – | – | – | – | –
CCOc1ccc(Cl)cc1-c1cc(C(=O)NCc2cc(C(F)(F)F)cc(C(F)(F)F)c2)[nH]n1 | – | – | – | – | 44.6 | –
COc1cc(OC)c(C(=O)NC2CCCc3ccccc32)cc1OC (stereo not drawn) | – | – | – | – | – | –
O=[N+]([O-])c1ccccc1/C=N/OCc1ccccc1 | – | – | – | – | – | –
O=C(CSc1nnnn1C1CCCC1)N1CCCc2ccccc21 | – | – | – | · | 29.2 | –
CC(C)(C)[Si](C)(C)OC[C@@H]1[C@H]2c3ccccc3O[C@]1(C)NC(=S)N2C(=O)c1ccccc1 | · | · | · | – | · | ·
O=C(NCC1OCCc2ccccc21)c1ccc(NC(=O)c2ccccc2Cl)cc1 (stereo not drawn) | – | – | – | · | 21.0 | –
C[C@H]1CN([C@@H](C)CO)C(=O)Cc2cc(NC(=O)Nc3ccccc3)ccc2O[C@@H]1CN(C)S(=O)(=O)c1ccc(F)cc1 | · | · | · | – | · | ·
COCCOC(=O)N1C(=O)[C@@]2(c3ccccc31)[C@H](C(=O)N1CCN(c3ncccn3)CC1)[C@H]1C(=O)O[C@H](c3ccccc3)[C@H](c3ccccc3)N1[C@@H]2c1ccccc1OCCO | · | · | · | – | · | ·
CSc1ccc(C=NNc2ccc(S(=O)(=O)Nc3ccccc3C(=O)O)cc2[N+](=O)[O-])cc1 | – | – | – | 41 | – | –
Cc1ccc(Cc2c(-c3cccc(Cl)c3)nc3ccc(C)cn23)cc1 | – | · | – | – | – | –
Fc1cccc(Cc2c(C3CCCCC3)nc3c4ccccc4ccn23)c1 | – | · | – | – | 25 | –
